From publication PMC3045600 (Nucleic Acids Research, 2010)
Values joined by “and” are separate entries in the source; they are usually repeats but may differ in a detail not shown here. Identical values can stand only once. Like-named read-outs stand apart in the source and are kept apart here.

How the values were obtained:
[1] = molecular target: T1, bacteriophage T4 DNA polymerase (gp43 exo−) (Enterobacteria phage T4, UniProt P04415, D219A); assay type: biochemical; conditions: 150 µM dXTP, then 500 µM dGTP, quenched at 180 s; 13/20SP-mer
T1 sequence (P04415 1-898 D219A): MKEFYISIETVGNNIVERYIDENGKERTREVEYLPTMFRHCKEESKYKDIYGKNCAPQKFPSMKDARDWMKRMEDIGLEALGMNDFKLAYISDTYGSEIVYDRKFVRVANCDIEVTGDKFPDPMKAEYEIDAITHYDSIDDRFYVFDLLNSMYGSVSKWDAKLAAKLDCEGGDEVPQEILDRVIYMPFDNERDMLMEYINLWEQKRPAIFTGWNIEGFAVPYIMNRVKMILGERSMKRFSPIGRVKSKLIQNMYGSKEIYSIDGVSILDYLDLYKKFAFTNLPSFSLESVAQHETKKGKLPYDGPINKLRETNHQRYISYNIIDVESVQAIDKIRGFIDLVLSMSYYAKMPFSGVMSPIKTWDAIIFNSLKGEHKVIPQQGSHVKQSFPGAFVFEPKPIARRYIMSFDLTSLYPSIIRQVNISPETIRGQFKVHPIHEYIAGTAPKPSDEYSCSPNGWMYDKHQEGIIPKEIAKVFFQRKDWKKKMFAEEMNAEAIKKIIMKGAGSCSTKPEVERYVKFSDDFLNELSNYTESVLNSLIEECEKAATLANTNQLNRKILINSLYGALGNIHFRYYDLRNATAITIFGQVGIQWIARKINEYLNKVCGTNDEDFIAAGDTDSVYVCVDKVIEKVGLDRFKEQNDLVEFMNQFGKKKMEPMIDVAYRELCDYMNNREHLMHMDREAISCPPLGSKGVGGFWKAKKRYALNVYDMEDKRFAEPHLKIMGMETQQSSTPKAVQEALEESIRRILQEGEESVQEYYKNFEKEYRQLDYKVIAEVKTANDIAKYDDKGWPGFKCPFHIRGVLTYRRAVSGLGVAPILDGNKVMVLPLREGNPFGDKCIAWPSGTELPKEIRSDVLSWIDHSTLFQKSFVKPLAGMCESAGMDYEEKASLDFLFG
Method in brief: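 Exonuclease-deficient T4 gp43 (D219A), 500 nM, with 250 nM 5′-32P-labelled 13/20SP-mer, in 25 mM Tris–OAc pH 7.5, 150 mM KOAc, 10 mM 2-mercaptoethanol and 10 mM Mg2+ at 25°C. Test nucleotide (150 µM) was inserted for 5 min, then 500 µM dGTP was added. Reactions were quenched with 350 mM EDTA and resolved on 20% sequencing gels. Extended versus non-extended primer was quantified by phosphorimaging, corrected for the zero point.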

[2] = molecular target: T2, exonuclease-deficient bacteriophage T4 DNA polymerase (gp43 exo−) (Enterobacteria phage T4, UniProt P04415, D219A); conditions: single abasic site, cited from earlier work; for Kd: read-out: Kd, app
T2 sequence (P04415 1-898 D219A): T1 sequence (P04415 1-898 D219A)

[3] = molecular target: T2, exonuclease-deficient bacteriophage T4 DNA polymerase (gp43 exo−); conditions: double abasic site, cited from earlier work; for Kd: read-out: Kd, app
[4] = molecular target: T2, exonuclease-deficient bacteriophage T4 DNA polymerase (gp43 exo−); conditions: blunt end DNA, cited from earlier work; for Kd: read-out: Kd, app
[5] = molecular target: T2, exonuclease-deficient bacteriophage T4 DNA polymerase (gp43 exo−); conditions: opposite thymine, cited from earlier work; for Kd: read-out: Kd, app
[6] = molecular target: T1, bacteriophage T4 DNA polymerase (gp43 exo−); conditions: previously demonstrated; cited from earlier work

Structure (SMILES) | Extension beyond the nucleotide paired opposite an abasic site [1] | Kd [2] [µM] | kpol [2] | kpol/Kd, app [2] | kpol [3] [s⁻¹] | kpol/Kd, app [3] | Kd [3] [µM] | kpol [4] [s⁻¹] | kpol/Kd, app [4] [M⁻¹ s⁻¹] | Kd [4] [µM] | kpol [5] [s⁻¹] | kpol/Kd, app [5] | Kd [5] [µM] | Extension beyond the nucleotide paired opposite an abasic site [6]
O=[N+]([O-])c1ccc2c(ccn2C2CC(O)C(COP(=O)(O)OP(=O)(O)OP(=O)(O)O)O2)c1 (stereo not shown) [5-NITP] | does not extend | 18 ± 3 | 126 s⁻¹ and 126 ± 7 s⁻¹ | 7 000 000 M^−1 s^−1 | 70 ± 6 | 3 890 000 M^−1 s^−1 | 18 ± 5 | 0.015 ± 0.004 | 710 | 21 ± 8 | 0.9 ± 0.1 | 100 000 M^−1 s^−1 | 9 ± 1 | –
O=P(O)(O)OP(=O)(O)OP(=O)(O)OC[C@H]1O[C@@H](n2ccc3cc(-c4ccccc4)ccc32)C[C@@H]1O [5-PhITP] | does not extend | 14 ± 3 | 53 s⁻¹ and 53 ± 4 s⁻¹ | – | 45 ± 3 | 3 750 000 M^−1 s^−1 | 12 ± 2 | 0.007 ± 0.004 | 160 | 45 ± 8 | 0.16 ± 0.01 | 6400 M⁻¹ s⁻¹ | 25 ± 7 | –
Nc1ncnc2c1ncn2[C@H]1C[C@H](O)[C@@H](COP(=O)(O)OP(=O)(O)OP(=O)(O)O)O1 [dATP] | showed extension beyond the abasic site | 35 ± 5 | 0.15 ± 0.01 s⁻¹ | 4300 M⁻¹ s⁻¹ | 0.55 ± 0.05 | 3500 M⁻¹ s⁻¹ | 157 ± 28 | – | – | – | 100 ± 10 | 10 000 000 M^−1 s^−1 | 10 ± 2 | extends beyond
Nc1nc2c(ncn2[C@H]2C[C@H](O)[C@@H](COP(=O)(O)OP(=O)(O)OP(=O)(O)O)O2)c(=O)[nH]1 [dGTP] | – | – | – | – | – | – | – | – | – | – | – | – | – | extends beyond
